The values below come from ChEMBL document CHEMBL1765085, “Cytotoxic and apoptosis-inducing activities of triterpene acids from Poria cocos” (J Nat Prod, 2011).

pIC50: −log10 of the molar value. Some results are limits rather than exact numbers.

System in the first test: not listed separately
Nature of the test: Cytotoxicity in human AZ-521 cells assessed as cell viability after 48 hrs by MTT assay. Type of test: functional, cell-based. To be noted: AZ-521, 48 h. For orientation: Tetrazolium assays rely on reduction of a dye to a coloured formazan, in cell work by metabolically active cells.
Usually pIC50 stands for the negative decadic logarithm of the IC50, by convention in mol/L. In the case of `O=c1[nH]cc(F)c(=O)[nH]1` [FLUOROURACIL], the negative-log IC50 (pIC50) was less than 4.00.
Same read-out and setting: in the case of `C=C(C)[C@@H]1CCC2=C(CC[C@]3(C)[C@@H]([C@@H](CCC=C(C)C)C(=O)OC)[C@H](O)C[C@@]23C)[C@@]1(C)CCC(=O)OC` [DIMETHYL PORICOATE G] it was 4.46; in that of `C=C(CC[C@@H](CO)[C@H]1[C@H](O)C[C@@]2(C)C3=CC[C@H]4C(C)(C)[C@H](O)CC[C@]4(C)C3=CC[C@]12C)C(C)(C)O`, less than 4.00; in that of `C=C(CC[C@@H](C(=O)OC)[C@H]1[C@H](O)C[C@@]2(C)C3=CC[C@H]4C(C)(C)[C@H](O)CC[C@]4(C)C3=CC[C@]12C)C(C)(C)O`, 4.84.

Another test deals with DU-145. Nature of the test: Cytotoxicity in human DU145 cells assessed as cell viability after 48 hrs by MTT assay. Type of test: functional, cell-based. To be noted: DU-145, 48 h. In a few lines: (§1)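 Growth conditions: RPMI 1640 for HL60, CRL1579, NIH:OVCAR-3, SK-BR-3, DU145 and PANC-1; D-MEM for A549; MEM for WI-38; all with 10% FBS and antibiotics, 37 °C, 5% CO2. Seeded at 3 × 10^3 cells/well (OVCAR-3 1 × 10^4), then treated 48 h with 10^-4 to 10^-6 M. MTT for 3 h, formazan dissolved in 0.04 M HCl/2-propanol, A570/630. IC50 (50% growth inhibition) from triplicates.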
As for `O=c1[nH]cc(F)c(=O)[nH]1` [FLUOROURACIL], the pIC50 was less than 4.00.
Take `C=C(C)[C@@H]1CCC2=C(CC[C@]3(C)[C@@H]([C@@H](CCC=C(C)C)C(=O)OC)[C@H](O)C[C@@]23C)[C@@]1(C)CCC(=O)OC` [DIMETHYL PORICOATE G]: the pIC50 is less than 4.00.
For `C=C(CC[C@@H](CO)[C@H]1[C@H](O)C[C@@]2(C)C3=CC[C@H]4C(C)(C)[C@H](O)CC[C@]4(C)C3=CC[C@]12C)C(C)(C)O`, the pIC50 was less than 4.00.
Regarding `C=C(CC[C@@H](C(=O)OC)[C@H]1[C@H](O)C[C@@]2(C)C3=CC[C@H]4C(C)(C)[C@H](O)CC[C@]4(C)C3=CC[C@]12C)C(C)(C)O`, the pIC50 was 4.54.

A further test concerns PANC-1. Nature of the test: Cytotoxicity in human PANC1 cells assessed as cell viability after 48 hrs by MTT assay. Type of test: functional, cell-based. To be noted: PANC-1, 48 h. In a few lines:
as §1
As for `O=c1[nH]cc(F)c(=O)[nH]1` [FLUOROURACIL], the negative-log IC50 (pIC50) was 4.27.
Still for that read-out and setting: under `C=C(C)[C@@H]1CCC2=C(CC[C@]3(C)[C@@H]([C@@H](CCC=C(C)C)C(=O)OC)[C@H](O)C[C@@]23C)[C@@]1(C)CCC(=O)OC` [DIMETHYL PORICOATE G] stands less than 4.00.
Same read-out and setting: in the case of `C=C(CC[C@@H](CO)[C@H]1[C@H](O)C[C@@]2(C)C3=CC[C@H]4C(C)(C)[C@H](O)CC[C@]4(C)C3=CC[C@]12C)C(C)(C)O` it was less than 4.00; in that of `C=C(CC[C@@H](C(=O)OC)[C@H]1[C@H](O)C[C@@]2(C)C3=CC[C@H]4C(C)(C)[C@H](O)CC[C@]4(C)C3=CC[C@]12C)C(C)(C)O`, 4.15.

For the next test, the system named is HL-60. Nature of the test: Cytotoxicity in human HL60 cells assessed as cell viability after 48 hrs by MTT assay. Type of test: functional, cell-based. To be noted: HL-60, 48 h. The gist of the method:
as §1
Regarding `O=c1[nH]cc(F)c(=O)[nH]1` [FLUOROURACIL], the pIC50 was 5.02.
In the case of `C=C(C)[C@@H]1CCC2=C(CC[C@]3(C)[C@@H]([C@@H](CCC=C(C)C)C(=O)OC)[C@H](O)C[C@@]23C)[C@@]1(C)CCC(=O)OC` [DIMETHYL PORICOATE G], the pIC50 was 5.06.
Same read-out and setting: under `C=C(CC[C@@H](CO)[C@H]1[C@H](O)C[C@@]2(C)C3=CC[C@H]4C(C)(C)[C@H](O)CC[C@]4(C)C3=CC[C@]12C)C(C)(C)O` stands 5.60; under `C=C(CC[C@@H](C(=O)OC)[C@H]1[C@H](O)C[C@@]2(C)C3=CC[C@H]4C(C)(C)[C@H](O)CC[C@]4(C)C3=CC[C@]12C)C(C)(C)O`, 5.16.

In the next test the test system is A549. Put plainly: Cytotoxicity in human A549 cells assessed as cell viability after 48 hrs by MTT assay. Type of test: functional, cell-based. To be noted: A549, 48 h. In a few lines: as §1
Consider `C=C(C)[C@@H]1CCC2=C(CC[C@]3(C)[C@@H]([C@@H](CCC=C(C)C)C(=O)OC)[C@H](O)C[C@@]23C)[C@@]1(C)CCC(=O)OC` [DIMETHYL PORICOATE G], for which the pIC50 is 4.18.
Turning to `C=C(CC[C@@H](CO)[C@H]1[C@H](O)C[C@@]2(C)C3=CC[C@H]4C(C)(C)[C@H](O)CC[C@]4(C)C3=CC[C@]12C)C(C)(C)O`, the pIC50 is less than 4.00.
With `C=C(CC[C@@H](C(=O)OC)[C@H]1[C@H](O)C[C@@]2(C)C3=CC[C@H]4C(C)(C)[C@H](O)CC[C@]4(C)C3=CC[C@]12C)C(C)(C)O`, the negative logarithm of the IC50 (pIC50) is 4.38.

Another test relates to OVCAR-3. Put plainly: Cytotoxicity in human OVCAR3 cells assessed as cell viability after 48 hrs by MTT assay. Type of test: functional, cell-based. To be noted: OVCAR-3, 48 h. The gist of the method:
as §1
As to `O=c1[nH]cc(F)c(=O)[nH]1` [FLUOROURACIL], the pIC50 is less than 4.00.
With `C=C(C)[C@@H]1CCC2=C(CC[C@]3(C)[C@@H]([C@@H](CCC=C(C)C)C(=O)OC)[C@H](O)C[C@@]23C)[C@@]1(C)CCC(=O)OC` [DIMETHYL PORICOATE G], the pIC50 was 4.58.
With `C=C(CC[C@@H](CO)[C@H]1[C@H](O)C[C@@]2(C)C3=CC[C@H]4C(C)(C)[C@H](O)CC[C@]4(C)C3=CC[C@]12C)C(C)(C)O`, the pIC50 was less than 4.00.
Same read-out and setting: in the case of `C=C(CC[C@@H](C(=O)OC)[C@H]1[C@H](O)C[C@@]2(C)C3=CC[C@H]4C(C)(C)[C@H](O)CC[C@]4(C)C3=CC[C@]12C)C(C)(C)O` it was 4.17.

System in another test: not listed separately
Put plainly: Cytotoxicity in human CRL1579 cells assessed as cell viability after 48 hrs by MTT assay.
Details: not given
Type of test: functional, cell-based. In a few lines:
as §1
Consider `O=c1[nH]cc(F)c(=O)[nH]1` [FLUOROURACIL], for which the pIC50 was less than 4.00.
As to `C=C(C)[C@@H]1CCC2=C(CC[C@]3(C)[C@@H]([C@@H](CCC=C(C)C)C(=O)OC)[C@H](O)C[C@@]23C)[C@@]1(C)CCC(=O)OC` [DIMETHYL PORICOATE G], the pIC50 is 4.37.
Take `C=C(CC[C@@H](CO)[C@H]1[C@H](O)C[C@@]2(C)C3=CC[C@H]4C(C)(C)[C@H](O)CC[C@]4(C)C3=CC[C@]12C)C(C)(C)O`: the pIC50 was 4.85.
Still for that read-out and setting: in the case of `C=C(CC[C@@H](C(=O)OC)[C@H]1[C@H](O)C[C@@]2(C)C3=CC[C@H]4C(C)(C)[C@H](O)CC[C@]4(C)C3=CC[C@]12C)C(C)(C)O` it was 4.12.

The next test relates to SK-BR-3. Nature of the test: Cytotoxicity in human SK-BR-3 cells assessed as cell viability after 48 hrs by MTT assay. Type of test: functional, cell-based. To be noted: SK-BR-3, 48 h. In a few lines:
as §1
For the compound `O=c1[nH]cc(F)c(=O)[nH]1` [FLUOROURACIL], the pIC50 is less than 4.00.
`C=C(C)[C@@H]1CCC2=C(CC[C@]3(C)[C@@H]([C@@H](CCC=C(C)C)C(=O)OC)[C@H](O)C[C@@]23C)[C@@]1(C)CCC(=O)OC` [DIMETHYL PORICOATE G]: the pIC50 is 5.37.
For `C=C(CC[C@@H](CO)[C@H]1[C@H](O)C[C@@]2(C)C3=CC[C@H]4C(C)(C)[C@H](O)CC[C@]4(C)C3=CC[C@]12C)C(C)(C)O`, the negative logarithm of the IC50 (pIC50) is less than 4.00.
Same read-out and setting: in the case of `C=C(CC[C@@H](C(=O)OC)[C@H]1[C@H](O)C[C@@]2(C)C3=CC[C@H]4C(C)(C)[C@H](O)CC[C@]4(C)C3=CC[C@]12C)C(C)(C)O` it was 4.56.
